# Assay results from ChEMBL document CHEMBL3407438, “Discovery of potent, orally bioavailable, small-molecule inhibitors of WNT signaling from a cell-based pathway screen” (J Med Chem, 2015).
# Tests used:
# [1] = Apparent permeability in human Caco2 cells after 2 hrs by LC-MS/MS analysis; assay type: ADME, cell-based, Caco-2; conditions: Caco-2
# Liver microsome = assay: Intrinsic clearance in rat liver microsome at 1 uM preincubated for 5 mins by LC-MS analysis; assay type: ADME; conditions: microsomes
# [2] = Drug metabolism in mouse liver microsome at 10 uM after 30 mins by LC-MS analysis; assay type: ADME; conditions: liver microsomes, read-out: Drug metabolism
# [3] = Drug metabolism in human liver microsome at 10 uM after 30 mins by LC-MS analysis; assay type: ADME; conditions: liver microsomes, read-out: Drug metabolism
# cells = assay type: cell-based; conditions: Homo sapiens, 7dF3
# [4] = Aqueous solubility of the compound; assay type: physicochemical; conditions: buffer
# [5] = Inhibition of WNT signaling in human T-Rex HEK293 Tet-O cells harboring degradation resistant form of beta-catenin after 4 days by luciferase reporter assay; assay type: cell-based; conditions: HEK293, 96 h
# In short: (§1)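 HEK293 T-Rex Tet-O cells stably carrying TCF-firefly luciferase-IRES-GFP reporter plus Tet-inducible cDNA (ΔN-LRP6, Dvl2, Axin-GID, ΔN-β-catenin or VP16-TCF4) introduced by FLP-FRT recombination; seeded from frozen at 40 000/well; day 3 compound added, eight concentrations 30 μM to 14 nM (final), with doxycycline hyclate; day 4 cells lysed, firefly luciferase luminescence read.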
# [6] = Inhibition of WNT signaling in human T-Rex HEK293 Tet-O cells harboring constitutively active deltaN-LRP6 after 4 days by luciferase reporter assay; assay type: cell-based; conditions: HEK293, 96 h; in short: as §1
# [7] = Inhibition of WNT signaling in human T-Rex HEK293 Tet-O cells harboring constitutively active VP16-TCF in absence of beta-catenin after 4 days by luciferase reporter assay; assay type: cell-based; conditions: HEK293, 96 h; in short: as §1
# [8] = Inhibition of WNT signaling in human T-Rex HEK293 Tet-O cells harboring Dvl2 after 4 days by luciferase reporter assay; assay type: cell-based; conditions: HEK293, 96 h; in short: as §1
# [9] = Inhibition of WNT signaling in human T-Rex HEK293 Tet-O cells harboring dominant negative form of Axin GSK3beta-interacting domain after 4 days by luciferase reporter assay; assay type: cell-based; conditions: HEK293, 96 h; in short: as §1
smiles,measurement,setting,value
O=C1NCCC12CCN(c1c(Cl)cncc1-c1ccc3cnccc3c1)CC2,Papp at 2 h,[1],24 ×10⁻⁶ cm/s
O=C1NCCC12CCN(c1c(Cl)cncc1-c1ccc(-c3ccncc3)cc1)CC2,CLint,Liver microsome,99 µL/min/mg
Cc1cncc(-c2ccc(N3CCOCC3)cc2)c1N1CCC2(CCNC2=O)CC1,"metabolised at 0.5 h, 10 µM",[2],26%
same,"metabolised at 0.5 h, 10 µM",[3],5%
same,IC50,cells,113 nM
CC(C)c1cncc(-c2ccc(N3CCOCC3)cc2)c1N1CCC2(CCNC2=O)CC1,"metabolised at 0.5 h, 10 µM",[2],17%
same,"metabolised at 0.5 h, 10 µM",[3],38%
same,IC50,cells,78 nM
NC(=O)C1CCN(c2c(Br)cncc2Br)CC1,"metabolised at 0.5 h, 10 µM",[2],35%
same,"metabolised at 0.5 h, 10 µM",[3],13%
same,IC50,cells,360 nM
NC(=O)C1CCN(c2ccncc2)CC1,IC50,cells,> 30000 nM
NC(=O)C1CCN(c2ccncc2-c2ccccc2)CC1,"metabolised at 0.5 h, 10 µM",[2],23%
same,"metabolised at 0.5 h, 10 µM",[3],4%
same,IC50,cells,3260 nM
NC(=O)C1CCN(c2c(Cl)cncc2-c2cccc(N3CCOCC3)c2)CC1,"metabolised at 0.5 h, 10 µM",[2],38%
same,"metabolised at 0.5 h, 10 µM",[3],39%
same,IC50,cells,309 nM
Clc1cncc(Cl)c1N1CCCCC1,IC50,cells,> 30000 nM
CN1CCC2(CCN(c3c(Cl)cncc3-c3ccc(N4CCOCC4)cc3)CC2)C1=O,IC50,cells,715 nM
NC(=O)C1CCN(c2c(Cl)cncc2-c2cccs2)CC1,"metabolised at 0.5 h, 10 µM",[2],97%
same,"metabolised at 0.5 h, 10 µM",[3],27%
same,IC50,cells,40 nM
O=C1NCCC12CCN(c1c(Cl)cncc1-c1ccc(N3CCOCC3)cc1)C2 (racemic),"metabolised at 0.5 h, 10 µM",[2],42%
same,IC50,cells,55 nM
NC(=O)C1CCN(c2c(Cl)cncc2-c2ccncc2)CC1,"metabolised at 0.5 h, 10 µM",[2],40%
same,"metabolised at 0.5 h, 10 µM",[3],5%
same,IC50,cells,728 nM
O=C(Nc1ccccc1)C1CCN(c2c(Cl)cncc2Cl)CC1,IC50,cells,> 30000 nM
O=C1NCCC12CCN(c1c(Cl)cncc1-c1ccc(N3CCCCC3)cc1)CC2,CLint,Liver microsome,225 µL/min/mg
NC(=O)C1CCN(c2ccncc2Cl)CC1,"metabolised at 0.5 h, 10 µM",[3],8%
same,IC50,cells,23000 nM
Cn1cc(-c2ccc(-c3cncc(Cl)c3N3CCC4(CCNC4=O)C3)cc2)cn1 (stereo in doubt; 79),CLint,Liver microsome,298 µL/min/mg
CNC(=O)C1CCN(c2c(Cl)cncc2Cl)CC1,"metabolised at 0.5 h, 10 µM",[2],57%
same,"metabolised at 0.5 h, 10 µM",[3],13%
same,IC50,cells,12500 nM
CC1(C(N)=O)CCN(c2c(Cl)cncc2-c2ccc(N3CCOCC3)cc2)CC1,"metabolised at 0.5 h, 10 µM",[2],20%
same,"metabolised at 0.5 h, 10 µM",[3],21%
same,IC50,cells,87 nM
NC(=O)C1CCN(c2c(Cl)cncc2-c2ccccc2)CC1,"metabolised at 0.5 h, 10 µM",[2],56%
same,"metabolised at 0.5 h, 10 µM",[3],6%
same,IC50,cells,88 nM
O=C(C1CCN(c2c(Cl)cncc2Cl)CC1)N1CCOCC1,IC50,cells,44600 nM
NC(=O)C1CCN(c2c(Cl)cncc2-c2ccc(N3CCOCC3)cc2)CC1,"metabolised at 0.5 h, 10 µM",[2],21%
same,"metabolised at 0.5 h, 10 µM",[3],19%
same,IC50,cells,42 nM
"Cn1cc(-c2ccc(-c3cncc(Cl)c3N3CCC4(CCNC4=O)C3)cc2)cn1 (single isomer, unassigned; enantiomer 2)",CLint,Liver microsome,124 µL/min/mg
O=C1NCCC12CCN(c1c(-c3ccc(N4CCOCC4)cc3)cncc1C1CC1)CC2,IC50,cells,1000 nM
NCC1CCN(c2c(Cl)cncc2Cl)CC1,IC50,cells,10000 nM
CN(C)c1ccc(-c2cncc(Cl)c2N2CCC(C(N)=O)CC2)cc1,IC50,cells,123 nM
CN1CCN(c2ccc(-c3cncc(Cl)c3N3CCC4(CCNC4=O)CC3)cc2)CC1,CLint,Liver microsome,10 µL/min/mg
Cn1ncc2cc(-c3cncc(Cl)c3N3CCC4(CCNC4=O)CC3)ccc21,CLint,Liver microsome,66 µL/min/mg
NC(=O)C1CCN(c2c(Cl)cccc2Cl)CC1,IC50,cells,27900 nM
CN(C)C(=O)C1CCN(c2c(Cl)cncc2Cl)CC1,"metabolised at 0.5 h, 10 µM",[2],99%
same,"metabolised at 0.5 h, 10 µM",[3],22%
same,IC50,cells,26000 nM
O=C1NCCC12CCCN(c1c(Cl)cncc1-c1ccc(N3CCOCC3)cc1)C2 (racemic),IC50,cells,5700 nM
O=C1CC2(CCN(c3c(Cl)cncc3-c3ccc(N4CCOCC4)cc3)CC2)C(=O)N1,solubility,[4],3 µg/mL
same,"metabolised at 0.5 h, 10 µM",[2],25%
same,"metabolised at 0.5 h, 10 µM",[3],24%
same,IC50,cells,6 nM
O=C1NCCC12CCN(c1c(Cl)cncc1-c1ccc(C3CCOCC3)cc1)CC2,CLint,Liver microsome,111 µL/min/mg
C=C(C)c1cncc(-c2ccc(N3CCOCC3)cc2)c1N1CCC2(CCNC2=O)CC1,"metabolised at 0.5 h, 10 µM",[2],39%
same,IC50,cells,12 nM
O=C1NCCC12CCN(c1c(-c3ccccc3)cncc1-c1ccc(N3CCOCC3)cc1)CC2,IC50,cells,> 30000 nM
CS(=O)(=O)c1ccc(-c2cncc(Cl)c2N2CCC(C(N)=O)CC2)cc1,"metabolised at 0.5 h, 10 µM",[2],29%
same,"metabolised at 0.5 h, 10 µM",[3],0%
same,IC50,cells,1670 nM
O=C1NCCC12CCN(c1c(Cl)cncc1-c1ccc(-c3cnoc3)cc1)CC2,CLint,Liver microsome,136 µL/min/mg
NC(=O)C1CCN(c2c(Cl)cncc2-c2ccc(F)cc2)CC1,"metabolised at 0.5 h, 10 µM",[2],52%
same,IC50,cells,87 nM
Cn1cc(-c2ccc(-c3cncc(Cl)c3N3CCC4(CCNC4=O)C3)cc2)cn1 (racemic),CLint,Liver microsome,213 µL/min/mg
Cn1cc(-c2cncc(-c3ccc(N4CCOCC4)cc3)c2N2CCC3(CCNC3=O)CC2)cn1,IC50,cells,1200 nM
Cn1cc(-c2cncc(Cl)c2N2CCC(C(N)=O)CC2)cn1,"metabolised at 0.5 h, 10 µM",[2],27%
same,"metabolised at 0.5 h, 10 µM",[3],4%
same,IC50,cells,778 nM
O=C1CC2(CCN(c3c(Cl)cncc3-c3ccc(N4CCOCC4)cc3)CC2)CN1,IC50,cells,746 nM
COc1ccc(-c2cncc(Cl)c2N2CCC(C(N)=O)CC2)cc1,IC50,[5],70 nM
same,IC50,[6],20 nM
same,IC50,[7],230 nM
same,IC50,[8],20 nM
same,"metabolised at 0.5 h, 10 µM",[2],84%
same,"metabolised at 0.5 h, 10 µM",[3],30%
same,IC50,cells,37 nM
same,IC50,[9],24 nM
NC(=O)C1CCN(c2c(Cl)cncc2-c2cccnc2)CC1,"metabolised at 0.5 h, 10 µM",[2],37%
same,"metabolised at 0.5 h, 10 µM",[3],6%
same,IC50,cells,1100 nM
Cn1ccc(-c2ccc(-c3cncc(Cl)c3N3CCC4(CCNC4=O)CC3)cc2)n1,CLint,Liver microsome,97 µL/min/mg
N#CC1CCN(c2c(Cl)cncc2-c2ccc(N3CCOCC3)cc2)CC1,"metabolised at 0.5 h, 10 µM",[2],78%
same,IC50,cells,70 nM
COCCNC(=O)C1CCN(c2c(Cl)cncc2Cl)CC1,IC50,cells,> 30000 nM
NC(=O)C1CCN(c2c(Cl)cncc2-c2cn[nH]c2)CC1,"metabolised at 0.5 h, 10 µM",[2],88%
same,"metabolised at 0.5 h, 10 µM",[3],6%
same,IC50,cells,1700 nM
